The record followed here is ChEMBL document CHEMBL1153749, “Flavonoids from the heartwood of the Thai medicinal plant Dalbergia parviflora and their effects on estrogenic-responsive human breast cancer cells” (2009).

Activity calls are given as the source filed them. The rule behind the calls is not given here.

What all share (assay type): functional
Experiment [1] concerns MCF7. Description: Estrogenic activity in human MCF7 cells assessed as drug level causing stimulation of cell proliferation equivalent to 100 pM estradiol after 96 hrs by alamar blue assay. The essentials: (§1)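 Cells seeded at 10^4 per well in phenol red-free RPMI with 5% DCC-treated FBS. Compounds added in DMSO (vehicle control 1% DMSO) for 96 h at 37 °C, 5% CO2, with serial estradiol dilutions run alongside. Alamar Blue for 3 h, fluorescence ex 530/em 590 nm. Estradiol-equivalent concentration fitted by linear regression from at least five concentrations in quadruplicate.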
In general terms: Alamar Blue is a resazurin reagent that responds to reducing activity.

In experiment [2] the test system is MCF7. Description: Estrogenic activity in human MCF7 cells assessed as drug level causing stimulation of cell proliferation equivalent to 10 pM estradiol after 96 hrs by alamar blue assay. The essentials: as §1
For experiment [3], the system named is T47D. The experiment is described as follows: Estrogenic activity in luciferase transfected human T47D cells assessed as drug level causing stimulation of cell proliferation equivalent to 100 pM estradiol by luciferase reporter gene assay. The essentials:
(§2)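 Reporter assay in MCF-7 or T47D cells transiently transfected with luciferase. Compounds tested from 0.01 to 10 µM. Luciferase induction is expressed as the compound concentration equivalent to the 10 or 100 pM estradiol response. Values come from linear regression over at least five concentrations in quadruplicate.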

Experiment [4] has as its system MCF7. The experiment is described as follows: Estrogenic activity in luciferase transfected human MCF7 cells assessed as drug level causing stimulation of cell proliferation equivalent to 10 pM estradiol by luciferase reporter gene assay. The essentials: as §2
(In general: In a reporter assay the amount or activity of a reporter protein is the signal.)

The test system of experiment [5] is T47D. Description: Estrogenic activity in human T47D cells assessed as drug level causing stimulation of cell proliferation equivalent to 10 pM estradiol after 96 hrs by alamar blue assay. In a few lines: as §1
The test system of experiment [6] is T47D. Description: Estrogenic activity in luciferase transfected human T47D cells assessed as drug level causing stimulation of cell proliferation equivalent to 10 pM estradiol by luciferase reporter gene assay. The essentials: as §2
Experiment [7] relates to MCF7. Description: Estrogenic activity in luciferase transfected human MCF7 cells assessed as drug level causing stimulation of cell proliferation equivalent to 100 pM estradiol by luciferase reporter gene assay. The essentials: as §2
In experiment [8] the test system is T47D. The experiment is described as follows: Estrogenic activity in human T47D cells assessed as drug level causing stimulation of cell proliferation equivalent to 100 pM estradiol after 96 hrs by alamar blue assay. The essentials: as §1

Regarding `COc1ccc([C@@H]2COc3cc(O)ccc3C2)c(O)c1`, the Activity in experiment [1] was greater than 100 µM; in experiment [2], greater than 100 µM; in experiment [3], greater than 100 µM; in experiment [4], greater than 100 µM; in experiment [5], 0.02 µM; in experiment [6], greater than 100 µM. The values for the Activity in experiment [7] and in experiment [8] were greater than 100 µM and 0.2 µM, respectively.
For `COc1cc(O)c(-c2coc3cc(O)cc(O)c3c2=O)cc1O` [KHRINONE B], the Activity in experiment [1], in experiment [2], in experiment [3], in experiment [4], in experiment [5] and in experiment [6] was greater than 100 µM in each case. The Activity in experiment [7] and in experiment [8] was greater than 100 µM in each case.
As to `COc1cc([C@H]2Oc3cc(O)ccc3C(=O)[C@@H]2O)ccc1O` [ERYCIBENIN D], the Activity in experiment [1] was greater than 100 µM; in experiment [2] it was greater than 100 µM; in experiment [3] it was greater than 100 µM; in experiment [4] it was greater than 100 µM; in experiment [5], 5.7 µM; in experiment [6], 0.3 µM. Further, the Activity in experiment [7] and in experiment [8] was greater than 100 µM each time.
Take `COc1cc(-c2coc3cc(O)ccc3c2=O)ccc1O`: the Activity is greater than 100 µM in experiment [1]; 4.7 µM in experiment [2]; 5.8 µM in experiment [3]; 1.1 µM in experiment [4]; greater than 100 µM in experiment [5]; 1.2 µM in experiment [6]. The Activity in experiment [7] was 2.2 µM; in experiment [8] it was greater than 100 µM.
On to `COc1cc2c(cc1O)C1c3ccc(O)cc3OCC1O2` (racemic), for which the outcome in experiment [1], in experiment [2], in experiment [3], in experiment [4], in experiment [5] and in experiment [6] was inactive. The result in experiment [7] and in experiment [8] was inactive.
Consider `O=C(/C=C/c1ccc(O)cc1)c1ccc(O)cc1O` [ISOLIQUIRITIGENIN], for which the Activity in experiment [1] was 4 µM; in experiment [2], 1.1 µM; in experiment [3], greater than 100 µM; in experiment [4] it was 0.01 µM; in experiment [5], 1 µM; in experiment [6] it was greater than 100 µM. The Activity in experiment [7] and in experiment [8] was greater than 100 µM in each case.
Consider `COc1cc(OC)c(-c2coc3cc(O)cc(O)c3c2=O)cc1OC`, for which the Activity in experiment [1] was greater than 100 µM; in experiment [2], greater than 100 µM; in experiment [3], greater than 100 µM; in experiment [4], 5.4 µM; in experiment [5], 0.1 µM; in experiment [6], 6.3 µM. In addition, the Activity in experiment [7] is 7.8 µM; in experiment [8], greater than 100 µM.
As for `COc1cc(O)ccc1C/C=C/c1ccc(O)cc1` [XENOGNOSIN], the Activity was 4.6 µM in experiment [1]; 0.1 µM in experiment [2]; 5.7 µM in experiment [3]; greater than 100 µM in experiment [4]; 0.7 µM in experiment [5]; 0.01 µM in experiment [6]. Moreover, the Activity in experiment [7] and in experiment [8] was greater than 100 µM each time.
For `COc1ccc([C@H]2COc3cc(O)cc(O)c3C2=O)cc1O`, the Activity in experiment [1] is greater than 100 µM; in experiment [2], 2.9 µM; in experiment [3], greater than 100 µM; in experiment [4], 0.6 µM; in experiment [5], 0.5 µM; in experiment [6], 1.3 µM. Moreover, the Activity in experiment [7] stood at 2.7 µM; in experiment [8], 5.7 µM.
For `COc1ccc([C@H]2COc3cc(O)ccc3C2=O)c(OC)c1O`, the Activity is 9.4 µM in experiment [1]; 2.1 µM in experiment [2]; greater than 100 µM in experiment [3]; greater than 100 µM in experiment [4]; 2.1 µM in experiment [5]; 0.6 µM in experiment [6]. Besides, the values for the Activity in experiment [7] and in experiment [8] were greater than 100 µM and 8.9 µM, respectively.
In the case of `O=c1c(-c2ccc(O)cc2)coc2cc(O)cc(O)c12` [GENISTEIN], the Activity in experiment [1] was determined as 0.11 µM; in experiment [2], 0.01 µM; in experiment [3] it was 0.6 µM; in experiment [4] it was 0.01 µM; in experiment [5], 0.01 µM; in experiment [6], 0.01 µM. Also, the Activity was 0.01 µM in experiment [7] and 0.08 µM in experiment [8].
Consider `COc1ccc(-c2coc3cc(O)ccc3c2=O)cc1O` [CALYCOSIN], for which the Activity in experiment [1] was greater than 100 µM; in experiment [2], greater than 100 µM; in experiment [3], greater than 100 µM; in experiment [4], 0.6 µM; in experiment [5], 4.1 µM; in experiment [6], 8.8 µM. The results for the Activity in experiment [7] and in experiment [8] were 4.7 µM and greater than 100 µM, respectively.
In the case of `COc1ccc(-c2coc3cc(O)cc(O)c3c2=O)c(OC)c1`, the Activity in experiment [1] was 19.6 µM; in experiment [2] it was 3.2 µM; in experiment [3] it was 3.1 µM; in experiment [4] it was greater than 100 µM; in experiment [5] it was 0.4 µM; in experiment [6] it was 1.8 µM. For the same compound, the Activity in experiment [7] and in experiment [8] was greater than 100 µM in each case.
With `COc1c(O)cc2occ(-c3ccc(O)cc3)c(=O)c2c1O` [TECTORIGENIN], the Activity was 2.7 µM in experiment [1]; 0.5 µM in experiment [2]; 2.2 µM in experiment [3]; greater than 100 µM in experiment [4]; 0.3 µM in experiment [5]; 1.4 µM in experiment [6]. In addition, the Activity in experiment [7] was greater than 100 µM; in experiment [8], 6.9 µM.
Turning to `COc1ccc(-c2coc3cc(O)ccc3c2=O)c(OC)c1` [2'-METHOXYFORMONETIN], the Activity in experiment [1] was 5.2 µM; in experiment [2] it was 0.3 µM; in experiment [3], 6.2 µM; in experiment [4] it was greater than 100 µM; in experiment [5], 0.01 µM; in experiment [6] it was 1.8 µM. The values for the Activity in experiment [7] and in experiment [8] were greater than 100 µM and 1.7 µM, respectively.
Take `O=C1C[C@@H](c2ccc(O)cc2)Oc2cc(O)ccc21` [LIQUIRTIGENIN]: the Activity in experiment [1] was found to be 0.65 µM; in experiment [2] it was 0.1 µM; in experiment [3] it was 5.9 µM; in experiment [4], 0.01 µM; in experiment [5], 0.64 µM; in experiment [6] it was 0.01 µM. Moreover, the Activity in experiment [7] was 0.01 µM; in experiment [8], greater than 100 µM.
Consider `COc1c(C/C=C/c2ccccc2)ccc(O)c1O` [HYDROXYOBUSTYRENE], for which the Activity is greater than 100 µM in experiment [1]; greater than 100 µM in experiment [2]; greater than 100 µM in experiment [3]; greater than 100 µM in experiment [4]; 5.1 µM in experiment [5]; greater than 100 µM in experiment [6]. Also, the Activity in experiment [7] and in experiment [8] was greater than 100 µM in each case.
In the case of `O=C1c2c(O)cc(O)cc2O[C@H](c2ccccc2)[C@H]1O`, the result in experiment [1], in experiment [2], in experiment [3], in experiment [4], in experiment [5] and in experiment [6] was inactive. The result in experiment [7] and in experiment [8] was inactive.
As for `COc1cc(O)c([C@@H]2COc3cc(O)ccc3C2)cc1OC`, the Activity is 0.2 µM in experiment [1]; 1.1 µM in experiment [2]; greater than 100 µM in experiment [3]; greater than 100 µM in experiment [4]; 0.02 µM in experiment [5]; greater than 100 µM in experiment [6]. Also, the Activity in experiment [7] and in experiment [8] was greater than 100 µM in each case.
`COc1ccc(C2COc3cc(O)ccc3C2=O)c(OC)c1OC` (stereo not drawn): the Activity in experiment [1] was 46.3 µM; in experiment [2], 2.5 µM; in experiment [3], greater than 100 µM; in experiment [4], greater than 100 µM; in experiment [5] it was 6.1 µM; in experiment [6] it was 3.3 µM. Also, the Activity in experiment [7] and in experiment [8] was greater than 100 µM in each case.
As for `COc1ccc([C@@]2(O)COc3cc(O)ccc3C2=O)c(O)c1O` [ISODARPARVINOL B], the Activity is greater than 100 µM in experiment [1]; greater than 100 µM in experiment [2]; greater than 100 µM in experiment [3]; 1.2 µM in experiment [4]; greater than 100 µM in experiment [5]; greater than 100 µM in experiment [6]. For the same compound, the Activity was 3.4 µM in experiment [7] and greater than 100 µM in experiment [8].
